Reference: ChEMBL document CHEMBL2346608, “New annelated thieno[2,3-e][1,2,3]triazolo[1,5-a]pyrimidines, with potent anticancer activity, designed through VLAK protocol” (2013)

Legend:
Assay type in all cases: functional
[1] = tested on: DU-145; test: Antiproliferative activity against human DU145 cells after 48 hrs by sulforhodamine B assay; settings: DU-145, 48 h
In short: (§1)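 Cells grown in RPMI 1640 with 5% FBS and 2 mM L-glutamine, plated at 5000–40,000 cells/well and preincubated 24 h at 37 °C, 5% CO2. Five drug concentrations (10-fold or ½-log dilutions from DMSO stocks) applied for 48 h. TCA-fixed (final 10% adherent, 16% suspension), SRB-stained, A515 read. Growth versus time-zero and control wells gave GI50, TGI, LC50.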

[2] = tested on: OVCAR-4; test: Antiproliferative activity against human OVCAR4 cells after 48 hrs by sulforhodamine B assay; settings: OVCAR-4, 48 h; in short: as §1
[3] = tested on: OVCAR-5; test: Antiproliferative activity against human OVCAR5 cells after 48 hrs by sulforhodamine B assay; settings: OVCAR-5, 48 h; in short: as §1
[4] = tested on: OVCAR-3; test: Antiproliferative activity against human OVCAR3 cells after 48 hrs by sulforhodamine B assay; settings: OVCAR-3, 48 h; in short: as §1
[5] = tested on: NCI/ADR-RES; test: Antiproliferative activity against human NCI/ADR-RES cells after 48 hrs by sulforhodamine B assay; in short: as §1
[6] = tested on: NCI-H460; test: Antiproliferative activity against human NCI-H460 cells after 48 hrs by sulforhodamine B assay; settings: NCI-H460, 48 h; in short: as §1
[7] = tested on: NCI-H322M; test: Antiproliferative activity against human NCI-H322M cells after 48 hrs by sulforhodamine B assay; in short: as §1
[8] = Antiproliferative activity against human EKVX cells after 48 hrs by sulforhodamine B assay; in short: as §1
[9] = tested on: A549; test: Antiproliferative activity against human A549 cells after 48 hrs by sulforhodamine B assay; settings: A549, 48 h; in short: as §1
[10] = tested on: UACC-257; test: Antiproliferative activity against human UACC257 cells after 48 hrs by sulforhodamine B assay; settings: UACC-257, 48 h
In short: (§2)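 Cells in RPMI 1640 with 5% FBS and 2 mM L-glutamine were seeded at 5000–40,000/well according to doubling time and preincubated 24 h at 37 °C in 5% CO2. Time-zero plates were TCA-fixed when drug was added. Five 10-fold or ½-log dilutions from DMSO stocks were added for 48 h. After SRB staining, A515 was read and GI50 derived from [(Ti−Tz)/(C−Tz)]×100 = 50.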

[11] = tested on: SK-MEL-5; test: Antiproliferative activity against human SK-MEL-5 cells after 48 hrs by sulforhodamine B assay; settings: SK-MEL-5, 48 h; in short: as §1
[12] = tested on: SK-MEL-28; test: Antiproliferative activity against human SK-MEL-28 cells after 48 hrs by sulforhodamine B assay; settings: SK-MEL-28, 48 h; in short: as §1
[13] = tested on: Malme-3M; test: Antiproliferative activity against human MALME-3M cells after 48 hrs by sulforhodamine B assay; in short: as §1
[14] = tested on: LOX IMVI; test: Antiproliferative activity against human LOXIMVI cells after 48 hrs by sulforhodamine B assay; in short: as §1
[15] = tested on: RPMI-8226; test: Antiproliferative activity against human RPMI8226 cells after 48 hrs by sulforhodamine B assay; settings: RPMI-8226, 48 h; in short: as §1
[16] = tested on: MOLT-4; test: Antiproliferative activity against human MOLT4 cells after 48 hrs by sulforhodamine B assay; settings: MOLT-4, 48 h; in short: as §1
[17] = tested on: SW-620; test: Antiproliferative activity against human SW620 cells after 48 hrs by sulforhodamine B assay; settings: SW-620, 48 h; in short: as §2
[18] = tested on: HCT-15; test: Antiproliferative activity against human HCT15 cells after 48 hrs by sulforhodamine B assay; settings: HCT-15, 48 h; in short: as §1
[19] = tested on: HT-29; test: Antiproliferative activity against human HT-29 cells after 48 hrs by sulforhodamine B assay; settings: HT-29, 48 h; in short: as §1
[20] = tested on: HCT-116; test: Antiproliferative activity against human HCT116 cells after 48 hrs by sulforhodamine B assay; settings: HCT-116, 48 h; in short: as §1
[21] = tested on: U-251; test: Antiproliferative activity against human U251 cells after 48 hrs by sulforhodamine B assay; settings: U-251, 48 h; in short: as §2
[22] = tested on: SNB-75; test: Antiproliferative activity against human SNB75 cells after 48 hrs by sulforhodamine B assay; settings: SNB-75, 48 h; in short: as §2
[23] = tested on: SF-268; test: Antiproliferative activity against human SF268 cells after 48 hrs by sulforhodamine B assay; settings: SF-268, 48 h; in short: as §1
[24] = tested on: MDA-MB-468; test: Antiproliferative activity against human MDA-MB-468 cells after 48 hrs by sulforhodamine B assay; settings: MDA-MB-468, 48 h; in short: as §1
[25] = tested on: T47D; test: Antiproliferative activity against human T47D cells after 48 hrs by sulforhodamine B assay; in short: as §2
[26] = tested on: MCF7; test: Antiproliferative activity against human MCF7 cells after 48 hrs by sulforhodamine B assay; settings: MCF7, 48 h; in short: as §1
[27] = tested on: CAKI-1; test: Antiproliferative activity against human CAKI-1 cells after 48 hrs by sulforhodamine B assay; settings: CAKI-1, 48 h; in short: as §1
[28] = tested on: ACHN; test: Antiproliferative activity against human ACHN cells after 48 hrs by sulforhodamine B assay; in short: as §1
[29] = tested on: 786-0; test: Antiproliferative activity against human 786-0 cells after 48 hrs by sulforhodamine B assay; settings: 786-0, 48 h; in short: as §1
[30] = read-out: pLC50 (the source's name) (converted)

CN1CCN(CCCn2c(=O)c3sc4ncccc4c3n3nnc(-c4ccccc4)c23)CC1
GI50 [1]: 5.89 µM
LC50 [1]: 25.1 µM
TGI ([1]; read-out: pTGI (converted)): 12.3 µM
GI50 [2]: 7.24 µM
LC50 (concentration killing 50% of cells) [2]: 26.9 µM
TGI ([2]; read-out: pTGI (converted)): 14.1 µM
GI50 [3]: 8.91 µM
LC50 [3]: 32.4 µM
TGI ([3]; read-out: pTGI (converted)): 17 µM
GI50 [4]: 2.29 µM
LC50 [4]: 20.4 µM
TGI ([4]; read-out: pTGI (converted)): 7.59 µM
GI50 [5]: 7.24 µM
LC50 [5]: 28.2 µM
TGI ([5]; read-out: pTGI (converted)): 14.1 µM
GI50 [6]: 6.92 µM
LC50 [6]: 26.9 µM
TGI ([6]; read-out: pTGI (converted)): 13.8 µM
GI50 [7]: 6.17 µM
LC50 [7]: 26.9 µM
TGI ([7]; read-out: pTGI (converted)): 12.9 µM
GI50 [8]: 6.46 µM
LC50 [8]: 27.5 µM
TGI ([8]; read-out: pTGI (converted)): 13.2 µM
GI50 [9]: 6.76 µM
LC50 [9]: 28.2 µM
TGI ([9]; read-out: pTGI (converted)): 13.8 µM
GI50 [10]: 2.29 µM
LC50 [10]: 20.4 µM
TGI ([10]; read-out: pTGI (converted)): 7.59 µM
GI50 [11]: 7.24 µM
LC50 [11]: 26.3 µM
TGI ([11]; read-out: pTGI (converted)): 13.8 µM
GI50 [12]: 8.71 µM
LC50 [12]: 28.2 µM
TGI ([12]; read-out: pTGI (converted)): 15.8 µM
GI50 [13]: 9.33 µM
LC50 [13]: 33.9 µM
TGI ([13]; read-out: pTGI (converted)): 17.8 µM
GI50 [14]: 5.37 µM
CC50 [14, 30]: 25.1 µM
TGI ([14]; read-out: pTGI (converted)): 11.5 µM
GI50 [15]: 6.17 µM
CC50 [15, 30]: 40.7 µM
TGI ([15]; read-out: pTGI (converted)): 15.8 µM
GI50 [16]: 1.55 µM
LC50 [16]: 21.4 µM
TGI ([16]; read-out: pTGI (converted)): 4.9 µM
GI50 [17]: 5.37 µM
LC50 [17]: 24.5 µM
TGI ([17]; read-out: pTGI (converted)): 11.5 µM
GI50 [18]: 6.17 µM
LC50 [18]: 28.2 µM
TGI ([18]; read-out: pTGI (converted)): 13.2 µM
GI50 [19]: 2.88 µM
LC50 [19]: 23.4 µM
TGI ([19]; read-out: pTGI (converted)): 9.55 µM
GI50 [20]: 5.25 µM
LC50 [20]: 26.3 µM
TGI ([20]; read-out: pTGI (converted)): 11.7 µM
GI50 [21]: 5.25 µM
LC50 [21]: 24 µM
TGI ([21]; read-out: pTGI (converted)): 11.2 µM
GI50 [22]: 6.76 µM
LC50 (concentration killing 50% of starting cells) [22]: 25.7 µM
TGI ([22]; read-out: pTGI (converted)): 13.2 µM
GI50 [23]: 6.46 µM
LC50 [23]: 26.9 µM
TGI ([23]; read-out: pTGI (converted)): 13.2 µM
GI50 [24]: 6.92 µM
LC50 [24]: 28.2 µM
TGI ([24]; read-out: pTGI (converted)): 13.8 µM
GI50 [25]: 7.94 µM
LC50 [25]: 31.6 µM
TGI ([25]; read-out: pTGI (converted)): 15.8 µM
GI50 [26]: 7.76 µM
LC50 [26]: 29.5 µM
TGI ([26]; read-out: pTGI (converted)): 15.1 µM
GI50 [27]: 6.17 µM
CC50 [27, 30]: 27.5 µM
TGI ([27]; read-out: pTGI (converted)): 12.9 µM
GI50 [28]: 8.13 µM
LC50 (50% lethal concentration) [28]: 27.5 µM
TGI ([28]; read-out: pTGI (converted)): 15.1 µM
GI50 [29]: 7.41 µM
CC50 [29, 30]: 28.8 µM
TGI ([29]; read-out: pTGI (converted)): 14.5 µM
